Measurements taken from ChEMBL document CHEMBL2040839, “Novel cinnamic acid/4-aminoquinoline conjugates bearing non-proteinogenic amino acids: towards the development of potential dual action antimalarials” (Eur J Med Chem, 2012).

Tests used:
[1] = system: Plasmodium falciparum; test: Antiplasmodial activity against chloroquine-resistant blood-stage Plasmodium falciparum W2 after 48 hrs by flow cytometric analysis; assay type: functional, organism-based; conditions: W2, 48 h
Procedure, shortened: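 Synchronized ring-stage W2 parasites cultured 48 h with multiple compound concentrations (from 1000× DMSO stocks) in RPMI 1640 with 10% human serum or 0.5% Albumax. Cells then fixed in 1% formaldehyde/PBS pH 7.4 for 48 h at room temperature and stained with YOYO-1 (1 nM) in 0.1% Triton X-100. Parasitemia read by flow cytometry. IC50 taken from percent-of-control parasitemia curves, R2 >0.95.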

[2] = Inhibition of Plasmodium falciparum falcipain 2 using substrate benzoxycarbonyl-Leu-Arg-7-amino-4-methyl-coumarin preincubated for 30 mins before substrate addition by fluorescence assay
Procedure, shortened: (§1)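 Recombinant enzyme (1 nM) incubated with inhibitor at varied concentrations (from 10 mM DMSO stocks) in 100 mM sodium acetate pH 5.5, 10 mM DTT, 30 min at room temperature. Substrate then added at 25 μM final. Fluorescence monitored continuously for 30 min at room temperature; IC50 from curve fitting. FP3 tested only for compounds with FP2 IC50 < 50 μM.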

[3] = system: Heme; test: Inhibition of heme polymerization at 1 mM after 48 hrs by spectrophotometry relative to chloroquine
Procedure, shortened: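 Hemin chloride in DMSO (5.2 mg/mL) mixed with compound in DMSO (0.1–1 mM), in triplicate; water or DMSO as negative control, 1 mM CQ as positive. β-hematin formation started with 0.2 M acetate buffer pH 4.4, then 48 h at 37 °C. Pellet washed with DMSO, dissolved in 0.2 M NaOH, diluted 1:6 in 0.1 M NaOH, read at 405 nm.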

[4] = Inhibition of Plasmodium falciparum falcipain 3 using substrate benzoxycarbonyl-Leu-Arg-7-amino-4-methyl-coumarin preincubated for 30 mins before substrate addition by fluorescence assay; procedure, shortened: as §1

Row | SMILES | IC50 [1] [µM] | IC50 [2] [µM] | inhibition [3] [%] | IC50 [4] [µM]
1 | Cc1ccc(/C=C/C(=O)N[C@H](CC(C)C)C(=O)N[C@H](CCc2ccccc2)C(=O)Nc2ccnc3cc(Cl)ccc23)cc1 | 1.96 | > 50 | > 75 | –
2 | O=C(/C=C/c1ccc([N+](=O)[O-])cc1)Nc1ccnc2cc(Cl)ccc12 | > 10 | > 50 | < 50 | –
3 | CC(C)C[C@@H](NC(=O)/C=C/c1ccccc1[N+](=O)[O-])C(=O)N[C@H](CCc1ccccc1)C(=O)Nc1ccnc2cc(Cl)ccc12 | 1.66 | > 50 | 50 | –
4 | O=C(/C=C/c1ccc(Br)cc1)Nc1ccnc2cc(Cl)ccc12 | > 10 | 33.1 | < 50 | > 50
5 | C[C@@H]1CC[C@H]2[C@@H](C)C(=O)O[C@@H]3O[C@@]4(C)CC[C@@H]1[C@]32OO4 [ARTEMISININ] | 0.00876 | – | – | –
6 | Cc1ccc(/C=C/C(=O)Nc2ccnc3cc(Cl)ccc23)cc1 | > 10 | 28.5 | < 50 | > 50
7 | O=C(/C=C/c1ccccc1[N+](=O)[O-])Nc1ccnc2cc(Cl)ccc12 | > 10 | 23.6 | < 50 | > 50
8 | CC(C)C[C@@H](NC(=O)/C=C/c1ccccc1)C(=O)N[C@H](CCc1ccccc1)C(=O)Nc1ccnc2cc(Cl)ccc12 | 4.89 | 19.6 | < 50 | > 50
9 | CCN(CC)CCCC(C)Nc1ccnc2cc(Cl)ccc12 (centres undefined) | – | – | > 75 | –
10 | O=C(/C=C/c1cccc(F)c1)Nc1ccnc2cc(Cl)ccc12 | > 10 | > 50 | < 50 | –
11 | CC(C)C[C@@H](NC(=O)/C=C/c1cccc(F)c1)C(=O)N[C@H](CCc1ccccc1)C(=O)Nc1ccnc2cc(Cl)ccc12 | 5.43 | 23.1 | < 50 | > 50
12 | CC(C)C[C@@H](NC(=O)/C=C/c1ccc(F)cc1)C(=O)N[C@H](CCc1ccccc1)C(=O)Nc1ccnc2cc(Cl)ccc12 | 4.67 | 50 | < 50 | –
13 | CC(C)C[C@H](NC(=O)/C=C/c1ccccc1)C(=O)N[C@@H](CCc1ccccc1)C(=O)Nc1ccnc2cc(Cl)ccc12 | 8 | 50 | – | –
14 | COc1ccc(/C=C/C(=O)Nc2ccnc3cc(Cl)ccc23)cc1 | > 10 | > 50 | < 50 | –
15 | CC(C)C[C@@H](NC(=O)/C=C/c1ccc([N+](=O)[O-])cc1)C(=O)N[C@H](CCc1ccccc1)C(=O)Nc1ccnc2cc(Cl)ccc12 | 1.23 | > 50 | > 75 | –
16 | O=C(/C=C/c1cccc([N+](=O)[O-])c1)Nc1ccnc2cc(Cl)ccc12 | > 10 | 14.2 | < 50 | > 50
17 | CC(C)C[C@@H](NC(=O)/C=C/c1cccc([N+](=O)[O-])c1)C(=O)N[C@H](CCc1ccccc1)C(=O)Nc1ccnc2cc(Cl)ccc12 | 2.1 | 28.1 | < 50 | > 50
18 | O=C(/C=C/c1ccc(Cl)cc1)Nc1ccnc2cc(Cl)ccc12 | > 10 | 41.3 | < 50 | > 50
19 | O=C(/C=C/c1ccccc1)Nc1ccnc2cc(Cl)ccc12 | > 10 | > 50 | < 50 | –
20 | COc1ccc(/C=C/C(=O)N[C@H](CC(C)C)C(=O)N[C@H](CCc2ccccc2)C(=O)Nc2ccnc3cc(Cl)ccc23)cc1 | 10.8 | > 50 | 50 | –
21 | CC(C)c1ccc(/C=C/C(=O)Nc2ccnc3cc(Cl)ccc23)cc1 | > 10 | > 50 | < 50 | –
22 | CC(C)C[C@@H](NC(=O)/C=C/c1ccc(C(C)C)cc1)C(=O)N[C@H](CCc1ccccc1)C(=O)Nc1ccnc2cc(Cl)ccc12 | 0.83 | > 50 | < 50 | –
23 | CC(C)C[C@H](NC(=O)[C@H]1O[C@@H]1C(=O)O)C(=O)NCCCCN=C(N)N [E-64] | – | 0.0246 | – | –
24 | CC(C)C[C@@H](NC(=O)/C=C/c1ccc(N)cc1)C(=O)N[C@H](CCc1ccccc1)C(=O)Nc1ccnc2cc(Cl)ccc12 | 3.28 | 20.3 | > 75 | > 50
25 | CC(C)C[C@@H](NC(=O)/C=C/c1ccc(Br)cc1)C(=O)N[C@H](CCc1ccccc1)C(=O)Nc1ccnc2cc(Cl)ccc12 | 2.55 | 48.3 | < 50 | > 50
26 | O=C(/C=C/c1ccc(F)cc1)Nc1ccnc2cc(Cl)ccc12 | > 10 | > 50 | < 50 | –
27 | CC(C)C[C@@H](NC(=O)/C=C/c1ccc(Cl)cc1)C(=O)N[C@H](CCc1ccccc1)C(=O)Nc1ccnc2cc(Cl)ccc12 | 2.89 | > 50 | < 50 | –
